Measurements from ChEMBL document CHEMBL2440012, “Design, synthesis and anticonvulsant properties of new N-Mannich bases derived from 3-phenylpyrrolidine-2,5-diones” (Bioorg Med Chem, 2013).
Activity calls are given as the source filed them. No cut-off for these calls is given here.

Tests used:
[1] = test system: Mus musculus; assay: Neurotoxicity in ip dosed albino CF1 mouse assessed as minimum motor impairment in half or more animals measured after 4 hrs by rotorod test; type: toxicity, organism-based; conditions: in vivo
Outline: (§1)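 Male CF-1 mice given ip suspension in 0.5% methylcellulose/water at 30, 100 and 300 mg/kg; MES, scPTZ (pentylenetetrazole 85 mg/kg sc, CD97 dose for clonic seizures ≥5 s) and rotarod (inability to hold balance 1 min in each of three trials) assessed at 0.5 and 4 h; value is minimum dose active in half or more animals.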

[2] = test system: Mus musculus; assay: Neurotoxicity in ip dosed albino CF1 mouse assessed as minimum motor impairment in half or more animals measured after 0.5 hrs by rotorod test; type: toxicity, organism-based; conditions: in vivo; outline: as §1
[3] = test system: Mus musculus; assay: Anticonvulsant activity in albino CF1 mouse assessed as protection against subcutaneous pentylenetetrazole-induced convulsion at 300 mg/kg, ip measured after 4 hrs; type: functional, organism-based; set-up: dose 300 mg/kg; outline: as §1
[4] = test system: Mus musculus; assay: Anticonvulsant activity in albino CF1 mouse assessed as protection against subcutaneous pentylenetetrazole-induced convulsion at 300 mg/kg, ip measured after 0.5 hrs; type: functional, organism-based; set-up: dose 300 mg/kg; outline: as §1
[5] = test system: Mus musculus; assay: Anticonvulsant activity in albino CF1 mouse assessed as protection against maximal electroshock-induced seizures at 300 mg/kg, ip measured after 0.5 hr; type: functional, organism-based; set-up: dose 300 mg/kg; outline: as §1
[6] = test system: Mus musculus; assay: Anticonvulsant activity in albino CF1 mouse assessed as protection against maximal electroshock-induced seizures at 300 mg/kg, ip measured after 4 hrs; type: functional, organism-based; set-up: dose 300 mg/kg; outline: as §1
[7] = test system: Mus musculus; assay: Neurotoxicity in albino CF1 mouse assessed as minimum motor impairment at 300 mg/kg, ip measured after 4 hrs by rotorod test; type: toxicity, organism-based; set-up: dose 300 mg/kg, route intraperitoneal; conditions: in vivo; outline: as §1
[8] = test system: Mus musculus; assay: Neurotoxicity in albino CF1 mouse assessed as minimum motor impairment at 300 mg/kg, ip measured after 0.5 hr by rotorod test; type: toxicity, organism-based; set-up: dose 300 mg/kg, route intraperitoneal; conditions: in vivo; outline: as §1
[9] = test system: Mus musculus; assay: Anticonvulsant activity in ip dosed albino CF1 mouse assessed as protection against maximal electroshock-induced seizures in half or more animals measured after 0.5 hr; type: functional; conditions: read-out: MED; outline: as §1
[10] = test system: Mus musculus; assay: Anticonvulsant activity in ip dosed albino CF1 mouse assessed as protection against maximal electroshock-induced seizures in half or more animals measured after 4 hrs; type: functional; conditions: read-out: MED; outline: as §1
[11] = test system: Rattus norvegicus; assay: Anticonvulsant activity in albino Sprague-Dawley rat assessed as protection against maximal electroshock-induced seizures at 30 mg/kg, po measured after 4 hrs; type: functional
Outline: (§2)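 Male Sprague-Dawley rats, four per group, dosed p.o. at 30 mg/kg in 0.5% methylcellulose/water suspension; MES test at 0.25, 0.5, 1, 2 and 4 h, motor impairment examined in parallel; number of rats out of four protected.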

[12] = test system: Rattus norvegicus; assay: Anticonvulsant activity in albino Sprague-Dawley rat assessed as protection against maximal electroshock-induced seizures at 30 mg/kg, po measured after 2 hrs; type: functional; outline: as §2
[13] = test system: Rattus norvegicus; assay: Anticonvulsant activity in albino Sprague-Dawley rat assessed as protection against maximal electroshock-induced seizures at 30 mg/kg, po measured after 1 hr; type: functional; outline: as §2
[14] = test system: Rattus norvegicus; assay: Anticonvulsant activity in albino Sprague-Dawley rat assessed as protection against maximal electroshock-induced seizures at 30 mg/kg, po measured after 0.5 hr; type: functional; outline: as §2
[15] = test system: Rattus norvegicus; assay: Anticonvulsant activity in albino Sprague-Dawley rat assessed as protection against maximal electroshock-induced seizures at 30 mg/kg, po measured after 0.25 hr; type: functional; outline: as §2
[16] = test system: Mus musculus; assay: Anticonvulsant activity in albino CF1 mouse assessed as assessed as protection against 6 Hz psychomotor seizure at 100 mg/kg, ip after 4 hrs by minimal clonic seizure test; type: functional; conditions: route intraperitoneal
Outline: (§3)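 Male CF-1 mice, groups of four, dosed ip in 0.5% methylcellulose/water suspension, then challenged by 6-Hz corneal stimulation at 32 mA (0.2 ms pulses, 3 s, constant current) at 0.25, 0.5, 1, 2 or 4 h; count of mice out of four protected from stunned posture/clonic seizure.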

[17] = test system: Mus musculus; assay: Anticonvulsant activity in albino CF1 mouse assessed as assessed as protection against 6 Hz psychomotor seizure at 100 mg/kg, ip after 2 hrs by minimal clonic seizure test; type: functional; conditions: route intraperitoneal; outline: as §3
[18] = test system: Mus musculus; assay: Anticonvulsant activity in albino CF1 mouse assessed as assessed as protection against 6 Hz psychomotor seizure at 100 mg/kg, ip after 1 hr by minimal clonic seizure test; type: functional; conditions: route intraperitoneal; outline: as §3
[19] = test system: Mus musculus; assay: Anticonvulsant activity in albino CF1 mouse assessed as assessed as protection against 6 Hz psychomotor seizure at 100 mg/kg, ip after 0.25 hr by minimal clonic seizure test; type: functional; conditions: route intraperitoneal; outline: as §3
[20] = test system: Mus musculus; assay: Anticonvulsant activity in albino CF1 mouse assessed as assessed as protection against 6 Hz psychomotor seizure at 100 mg/kg, ip after 0.5 hr by minimal clonic seizure test; type: functional; conditions: route intraperitoneal; outline: as §3

In the case of `O=C1CC(c2ccc(Cl)cc2)C(=O)N1CN1CCN(c2ccccc2Cl)CC1` (racemic), the MED [1] is reported as 300 mg/kg, the MED [2] is reported as 300 mg/kg and the Activity [3] is reported as “inactive”. For the same compound, the Activity [4] was “inactive”, the Activity [5] was “inactive” and the Activity [6] was “inactive”.

For `O=C1CC(c2cccc(Cl)c2)C(=O)N1CN1CCN(C2CCCCC2)CC1` (racemic), the Activity [7] was “Non-toxic”, the Activity [8] was “Non-toxic” and the Activity [3] was “inactive”. The Activity [4] was “inactive”, the minimal effective dose [9] was 300 mg/kg and the minimal effective dose [10] was 300 mg/kg.

In the case of `O=C1CC(c2ccc(Cl)cc2)C(=O)N1CN1CCN(c2ccc(Cl)cc2)CC1` (racemic), the Activity [7] is reported as “Non-toxic”, the Activity [8] is reported as “Non-toxic” and the Activity [3] is reported as “inactive”. For the same compound, the Activity [4] was “inactive”, the Activity [5] was “inactive” and the Activity [6] was “inactive”.

For `COc1ccccc1N1CCN(CN2C(=O)CC(c3cccc(Cl)c3)C2=O)CC1` (racemic), the MED [1] was 300 mg/kg, the MED [2] was 300 mg/kg and the Activity [3] was “inactive”. For the same compound, the Activity [4] was “inactive”, the Activity [5] was “inactive” and the Activity [6] was “inactive”.

With `O=C1CC(c2ccc(Cl)cc2)C(=O)N1CN1CCN(C2CCCCC2)CC1` (racemic) the Activity [7] was “Non-toxic”, the Activity [8] was “Non-toxic” and the Activity [3] was “inactive”. For the same compound, the Activity [4] was “inactive”, the minimal effective dose [10] was 100 mg/kg and the Activity [5] was “inactive”.

With `Cc1cccc(N2CCN(CN3C(=O)CC(c4cccc(Cl)c4)C3=O)CC2)c1` (racemic) the Activity [7] was “Non-toxic”, the MED [2] was 100 mg/kg and the Activity [3] was “inactive”. The Activity [4] was “inactive”, the minimal effective dose [10] was 30 mg/kg and the Activity [5] was “inactive”.

`O=C1CC(c2cccc(Cl)c2)C(=O)N1CN1CCC(Cc2ccccc2)CC1` (racemic) was tested, and the Activity [11] was “inactive”, the Activity [12] was 50% and the Activity [13] was 25%. For the same compound, the Activity [14] was “inactive”, the Activity [15] was 50% and the Activity [7] was “Non-toxic”. The Activity [8] was “Non-toxic”, the Activity [3] was “inactive” and the Activity [4] was “inactive”. For the same compound, the minimal effective dose [9] was 300 mg/kg and the minimal effective dose [10] was 100 mg/kg.

For `O=C1CC(c2cccc(Cl)c2)C(=O)N1CN1CCN(c2ccccc2Cl)CC1` (racemic), the Activity [7] was “Non-toxic”, the Activity [8] was “Non-toxic” and the Activity [3] was “inactive”. The Activity [4] was “inactive”, the Activity [5] was “inactive” and the Activity [6] was “inactive”.

For `O=C1CC(c2ccc(Cl)cc2)C(=O)N1CN1CCC(Cc2ccccc2)CC1` (racemic), the Activity [16] was 25%, the Activity [17] was 75% and the Activity [18] was 0%. The Activity [19] was 0%, the Activity [7] was “Non-toxic” and the Activity [8] was “Non-toxic”. The Activity [3] was “inactive”, the Activity [4] was “inactive” and the minimal effective dose [10] was 100 mg/kg. The Activity [5] was “inactive” and the Activity [20] was 0%.

For `O=C1CC(c2ccccc2Cl)C(=O)N1CN1CCN(C2CCCCC2)CC1` (racemic), the Activity [7] was “Non-toxic”, the Activity [8] was “Non-toxic” and the Activity [3] was “inactive”. For the same compound, the Activity [4] was “inactive”, the minimal effective dose [10] was 100 mg/kg and the Activity [5] was “inactive”.

Compound `O=C1CC(c2cccc(Cl)c2)C(=O)N1CN1CCOCC1` (racemic) has an Activity [11] of 50%, an Activity [12] of 50% and an Activity [13] of 50%. The Activity [14] was 50%, the Activity [15] was “inactive” and the Activity [7] was “Non-toxic”. For the same compound, the MED [2] was 300 mg/kg, the Activity [3] was “inactive” and the Activity [4] was “inactive”. For the same compound, the minimal effective dose [9] was 100 mg/kg and the minimal effective dose [10] was 100 mg/kg.

For `O=C1CC(c2ccc(Cl)cc2)C(=O)N1CN1CCN(c2cccc(C(F)(F)F)c2)CC1` (racemic), the Activity [7] was “Non-toxic”, the MED [2] was 300 mg/kg and the Activity [3] was “inactive”. For the same compound, the Activity [4] was “inactive”, the minimal effective dose [10] was 100 mg/kg and the Activity [5] was “inactive”.
